Several values for one entry are separate records, joined by “and”; a condition that tells them apart may be missing. Identical values can stand only once.
How the values were obtained:
[1] = mouse, in vivo, ip
[2] = test system: Nos2, Ifn-γ, Tnf-α, Cd38, Egr2; parameters: species or system BALB/c mice; conditions: mouse, in vivo
[3] = test system: naive CD4+ and CD8+ T cells; conditions: via interactions with CD14+ monocytes in vitro; cited from earlier work
[4] = test system: lung inflammation of Mtb-infected mice; parameters: species or system BALB/c mice; conditions: mouse, in vivo
[5] = test system: Mtb H37Rv; parameters: species or system Mycobacterium tuberculosis; conditions: in vivo
[6] = Single-dose plasma pharmacokinetics, intraperitoneal; assay type: in vivo, BALB/c mice; conditions: single IP dose, sampling up to 24 hours
Outline: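 Female BALB/c mice, 9–11 weeks old, each received one intraperitoneal dose (5 or 10 mg/kg) of the test compound, a tin metalloporphyrin HO-1 inhibitor, in sodium phosphate buffer (pH 7.4 – 7.8). Blood was drawn from three mice per time point at 0.25, 0.5, 1, 2, 4, 8 and 24 h. Plasma was assayed by LC-MS/MS. t1/2, tmax, Cmax, AUClast and AUCInf came from noncompartmental analysis.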

[7] = test system: Mtb H37Rv; parameters: species or system Mycobacterium tuberculosis; conditions: in vivo; remark: listed apart in the source
[8] = test system: human peripheral blood mononuclear cells; conditions: cited from earlier work
[9] = test system: lung inflammation of Mtb-infected mice; parameters: species or system BALB/c mice; conditions: mouse, in vivo; remark: listed apart in the source
[10] = test system: Mtb; conditions: C57BL/6 mice, chronic phase of infection; cited from earlier work
[11] = test system: Mtb-infected U937 cells; conditions: cited from earlier work
[12] = chronic treatment, wild-type mice; cited from earlier work

Compound	Tolerability [1]	Cd38 expression in lung compared to any other treatment group [2]	Tnf-α expression in lung relative to vehicle [2]	Activation, proliferation, and maturation of naive CD4+ and CD8+ T cells [3]	Lung/body weight ratio versus SPaO control regimen [4]	Lung bacillary burdens relative to the SPaO regimen [5]	Microbiological relapse rates [5]	Last time point with detectable blood concentrations [6]	Additive effect on lung CFU when co-administered with SPaO [7]	Enhancement of the bactericidal activity of RHZ [7]	Mean lung log10 CFU count (±SD) at W2 [7]	Mean lung log10 CFU count (±SD) at W4 [7]	Mean lung log10 CFU count (±SD) at W6 [7]	Reduction of mean lung bacillary burden relative to vehicle control [7]	Expression of pro-inflammatory cytokines [8]	Gross or histological lung pathology [9]	Lung bacillary burden [10]	Reduction of mean lung bacterial burden relative to vehicle control [7]	Secretion of proinflammatory cytokines, including TNF-α [11]	Tubulointerstitial inflammation and fibrosis [12]
CCC1=C(C)c2cc3[n-]c(cc4[n-]c(cc5nc(cc1n2)C(C)=C5CC)c(C)c4CCC(=O)O)c(CCC(=O)O)c3C.[Cl-].[Cl-].[Sn+4] [SnMP, stannsoporfin]	well tolerated	significantly higher expression	reduced expression	induce the activation, proliferation, and maturation	did not differ statistically	did not significantly alter	did not reduce microbiological relapse rates	8 h	neither SnPP nor SnMP adjunctive therapy showed an additive effect	did not significantly enhance	5.73 ± 0.22 log10 CFU	5.36 ± 0.31 log10 CFU	5.98 ± 0.06 log10 CFU	0.67 log10 CFU	induces the expression of pro-inflammatory cytokines	did not significantly alter	–	–	–	–
C=Cc1c2[n-]c(c1C)/C=c1\[n-]/c(c(C)c1C=C)=C\c1[n-]c(c(CCC(=O)O)c1C)C=c1[n-]/c(c(C)c1CCC(=O)O)=C\2.[Sn+4] [SnPP, tin-protoporphyrin IX]	–	–	–	–	–	–	–	8 h	neither SnPP nor SnMP adjunctive therapy showed an additive effect	did not significantly enhance	5.52 ± 0.29 log10 CFU	5.30 ± 0.30 log10 CFU	5.30 ± 0.19 log10 CFU	0.88 log10 CFU	–	–	reduced the lung bacillary burden alone	1.2 log10 CFU and 1.1 log10 CFU	reduced the secretion of proinflammatory cytokines	can induce tubulointerstitial inflammation and fibrosis

— PMC10441415 (bioRxiv, 2023)
